Assay outcomes from PubChem.
HTRA1 inh: HTRA1 serine protease inhibitors, primary screen, biochemical, fluorescence polarization, HTS; Q92743; recombinant HTRA1, FP-rhodamine activity-based probe; inhibition, % at 5.96 µM; actives 0.5% (n = 340,000); in the data active = inhibition above about 36%
mABHD4 FP: ABHD4 inhibitors, primary screen, biochemical, fluorescence polarization, mouse. purified mABHD4, FP-Rh probe fluorescence polarization. actives 0.54% (n = 370,000). (Lyso)-N-acylphosphatidylethanolamine lipase (Mus musculus), Q8VD66. AID 720543, 2013. inhibition, % at 8.92 µM;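 active = inhibition exceeding the mean over every tested compound plus 3 SD, cut at about 30% in these data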
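Assay system: Wild-type mouse ABHD4 protein | Medium: HEPES pH 7.0 buffer, 150 mM NaCl, 0.01% Pluronic F-127 | Incubation: Enzyme–compound pre-incubation 45 min, then probe 60 min, both 25 °C | Technique: Fluorescence polarization with parallel and perpendicular emission, 525/598 nm | Evaluation: % inhibition of FP-Rh probe binding versus controls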
SIAE primary: human SIAE inhibitors, primary screen, biochemical, fluorescence polarization, FP-Rh probe, 1536-well HTS. Sialate O-acetylesterase (Homo sapiens), Q9HAT2. SIAE FP-Rh probe binding. inhibition, % at 9.66 µM. actives 0.69% (n = 370,000);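 active = inhibition above a cutoff: mean of compounds within the control limits plus 3 SD of those, cut at about 17% in these data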
Target sequence (Q9HAT2 whole entry, looked up): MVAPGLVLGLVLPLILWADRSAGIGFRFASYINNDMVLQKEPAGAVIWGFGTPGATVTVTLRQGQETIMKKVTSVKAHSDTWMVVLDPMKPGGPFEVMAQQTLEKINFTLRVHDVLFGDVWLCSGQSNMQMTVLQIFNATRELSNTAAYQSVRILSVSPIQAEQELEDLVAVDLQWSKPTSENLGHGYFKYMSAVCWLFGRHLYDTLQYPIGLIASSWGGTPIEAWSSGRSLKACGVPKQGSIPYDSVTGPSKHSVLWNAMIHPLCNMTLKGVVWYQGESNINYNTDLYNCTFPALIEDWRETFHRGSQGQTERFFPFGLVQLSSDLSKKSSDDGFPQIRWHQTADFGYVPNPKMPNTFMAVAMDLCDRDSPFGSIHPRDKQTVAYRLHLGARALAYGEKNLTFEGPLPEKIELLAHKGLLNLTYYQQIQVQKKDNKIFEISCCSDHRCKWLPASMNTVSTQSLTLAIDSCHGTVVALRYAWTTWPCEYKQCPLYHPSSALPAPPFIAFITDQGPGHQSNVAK
Tn6 DDE FP: inhibitors of Tn6 peptide binding to fibrin DD(E), primary screen, biochemical, fluorescence polarization, human fibrin, Tn6 probe | Fibrinogen beta chain (Homo sapiens), P02675 | Fibrin DD(E) TRITC-Tn6 fluorescence polarization displacement | inhibition, % at 8.3 µM | actives 0.21% (n = 370,000) | AID 720509, 2013;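 active = inhibition above a per-campaign cutoff: mean of compounds within control limits plus 3 SD, cut at about 15% in these data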
DDE Tn7 FP inh: inhibitors of Tn7 peptide binding to fibrin DD(E), primary screen, biochemical, fluorescence polarization, human fibrin, Tn7 probe | Fibrinogen beta chain (Homo sapiens), P02675 | FP displacement of FITC-Tn7 peptide from fibrin DD(E); 0% = median of compound wells per plate | inhibition, % at 8.3 µM | actives 0.13% (n = 370,000) | AID 720508, 2013;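 active = inhibition above the mean of compounds falling within the control limits plus 3 SD of them, cut at about 14% in these data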
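Assay system: human fibrin DD(E) protein / Input: 2 µM fibrin DD(E) / Benchmarks: high control of 10 µM Aha-Tn7 peptide / Measured by: fluorescence polarization of the labelled Tn7 tracer / Medium: Tris buffer with calcium and detergent, pH 7.8 / Timing: 10 min compound pre-incubation, 3 h probe incubation at room temperature / Repeats: one replicate per compound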
TCR-CD3 inh: inhibitors of human TCR-CD3 interaction, primary screen, biochemical, fluorescence, TAMRA-labeled TCR probe. inhibition, % at 9.4 µM. actives 0.37% (n = 360,000); in the data active = inhibition above about 19%;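 also: recombinant mutant TCR 2C K166C tagged with TAMRA read by polarization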
ABHD4 confirm: ABHD4 inhibitors, retest, confirmation, biochemical, fluorescence polarization, mouse | shares compounds with mABHD4 FP | purified mABHD4, FP-Rh probe fluorescence polarization | inhibition, % at 8.92 µM | actives 55% (n = 1,800) | AID 720658, 2013;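 active = mean inhibition across replicates above the hit cutoff set in the primary screen, cut at about 30% in these data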
A number is an active result; . = inactive; / = no result shown. Only some compounds are listed: those with a hit (about 1.8% of all), similar ones and a draw of the others.

SMILES	HTRA1 inh	mABHD4 FP	SIAE primary	Tn6 DDE FP	DDE Tn7 FP inh	TCR-CD3 inh	ABHD4 confirm
C[C@H](CO)N1C[C@H](C)[C@@H](CN(C)S(=O)(=O)c2cccs2)Oc2ccc(NC(=O)Nc3ccccc3)cc2C1=O	.	.	.	.	.	.	/
CC(C)(C)C(=O)/C=C/Nc1ccccc1O	.	30	.	.	.	.	.
O=C(CNc1cccc2ccccc12)N/N=C/C(Br)=C/c1ccccc1	.	32	.	.	.	.	.
COC(=O)C1=C(C)N(Cc2ccccc2)C(=NCc2cccc(C(F)(F)F)c2)N[C@H]1c1cccc(F)c1	.	37	.	.	.	.	44
COc1ccc(-c2cc(-c3nnc(SCC(=O)NC4CCCCC4)n3N)[nH]n2)cc1	/	.	.	.	.	/	/
Cn1c(CNc2ccc(O)cc2)nc2ccccc21	.	58	.	.	.	.	.
CCCCCc1ccc(OCCCC[n+]2ccc(C)cc2)c(CCCCC)c1	.	30	.	.	.	.	36
Cc1ccc(OC(=S)Nc2ccc(O)cc2)cc1	.	44	.	.	.	.	.
CCCCCCCCN1C(=O)[C@@H](CC(=O)N2CCN(C(=O)OCC)CC2)C[C@@]2(C(=O)OC)C1=C[C@H](COCc1ccccc1)O[C@@H]2C	/	.	.	.	.	/	/
CCCCCC(=O)Nc1ccc(-c2csc(C)n2)cc1	.	.	.	.	.	.	/
COc1cccc(-c2nnc(-c3ccc4ccccc4c3)o2)c1	.	.	.	.	.	.	/
COC(=O)C1=C(C)N(Cc2cccc(C(F)(F)F)c2)C(=NCc2ccc3c(c2)OCO3)NC1c1ccc(Cl)cc1 (stereo not drawn)	/	40	.	.	.	.	82
CCN1CCCCC(NC(=O)c2cccc(C(F)(F)F)c2)C1=O (stereo not drawn)	/	.	.	.	.	/	/
CN(C)c1ccc(N=C/C=C2\N(C)c3ccccc3C2(C)C)cc1	.	32	.	.	.	.	.
O=C(Nc1nc2ncccn2c1-c1ccc(F)cc1)c1ccccc1	/	.	.	.	.	/	/
COc1ccc(Nc2nc(NC(C)(C)C)nc(N3CCCC3)n2)c(OC)c1	.	34	.	.	.	.	48
O=C(N/N=C/c1ccncc1)c1cc2ccccc2cc1O	.	43	.	.	.	.	.
CCCCn1c(N)c(N(CC(C)C)C(=O)C2CCCO2)c(=O)[nH]c1=O (stereo not drawn)	.	32	.	.	.	.	.
O=C(NCCc1ccccc1)c1ccc2c(=O)[nH]c3c(C(=O)NCC4CCCO4)sc(=S)n3c2c1 (stereo not drawn)	.	50	.	.	.	.	36
CS(=O)(=O)N[C@@H]1C[C@@H]2O[C@@H](CO)CC[C@@H]2O[C@@H]1CCc1ccc(-c2ccccc2F)cc1	/	.	.	.	.	/	/
Cc1ccc2c(c1)Sc1c(ccc3ccccc13)N2	.	30	.	.	.	.	38
COCc1cc(C)nc(SCC(=O)Nc2ccc3c(c2)OCCO3)c1C#N	.	.	.	.	.	.	/
COC(=O)C1=C(C)N(Cc2ccc(C(F)(F)F)cc2)C(=NCc2ccccc2)NC1c1ccc(C(F)(F)F)cc1 (stereo not drawn)	/	31	.	.	.	.	39
O=C(NCCc1ccc(Cl)cc1)c1ccc2c(=O)[nH]c3c(C(=O)NCC4CCCO4)sc(=S)n3c2c1 (stereo not drawn)	/	36	.	.	.	.	33
O=S1(=O)c2ccc(N3CCSCC3)cc2Oc2ccccc2CN1Cc1cn(Cc2ccc(F)cc2)nn1	/	.	.	.	.	/	/
SMILES	HTRA1 inh	mABHD4 FP	SIAE primary	Tn6 DDE FP	DDE Tn7 FP inh	TCR-CD3 inh	ABHD4 confirm
Oc1ccc(Cl)cc1Nc1nc(NCC2CCCO2)c2ccccc2n1 (stereo not drawn)	.	35	.	.	.	.	31
N#C/C(=C(/O)c1ccc2c(c1)OCO2)c1nc2cc(C(F)(F)F)ccc2s1	.	33	.	.	.	.	.
C=CCN1C(=O)[C@@H](CC(=O)NCCCN2CCCC2=O)[C@]2(C(=O)OC)CCCCC=C12	/	.	.	.	.	/	/
O=C(NN=C1CCCC1)c1cc(Br)ccc1O	.	.	.	.	.	.	/
COc1cc(/C=N/NC(=O)c2cccc([N+](=O)[O-])c2)ccc1OCc1ccc(C)cc1	.	.	.	.	.	.	/
COc1cccc(Nc2nc(C(C)N)cs2)n1 (stereo not drawn)	/	.	.	.	.	.	/
CC(=O)c1ccc(N2CCN(C(=O)c3ccc4c(=O)[nH]c5c(C(=O)NC6CCCC6)sc(=S)n5c4c3)CC2)cc1	/	34	.	.	.	.	.
COC(=O)C1=C(C)N(Cc2ccc(C(F)(F)F)cc2)C(=NCc2ccccc2)NC1c1cccc(Cl)c1 (stereo not drawn)	/	37	.	.	.	.	44
O=C(NCCCC1CCCC1)C1CCC(=O)N(Cc2cccc(F)c2)C1 (stereo not drawn)	.	.	.	.	.	.	/
Cc1cccc(NC(=O)CSc2nnc(SCc3ccc(Cl)cc3)s2)c1	/	.	.	.	.	/	/
CCOC(=O)[C@]12CCCCC/C=C\1N(Cc1ccc(OC)cc1)C(=O)[C@H]2CC(=O)NCc1cccs1	/	.	.	.	.	/	/
CC(C)C[C@H](NC(=O)N1CCOCC1)C(=O)N1CCC[C@H]1C(=O)NCc1ccccc1	/	.	.	.	.	.	/
CCCCn1c(N)c(N(CC(C)C)C(=O)c2ccc(N3C(=O)CCC3=O)cc2)c(=O)[nH]c1=O	.	35	.	.	.	.	.
C[C@H](CO)N1C[C@H](C)[C@H](CN(C)S(=O)(=O)c2cn(C)cn2)Oc2ccc(NC(=O)Nc3ccc(C(F)(F)F)cc3)cc2CC1=O	.	.	.	.	.	.	/
COc1cc(/C=C2\SC(=S)N(Nc3ccccc3)C2=O)cc(OC)c1OC	.	33	.	.	.	.	40
COc1ccc(S[C@]2(C(=O)N(C)C)CC(=O)N(S(=O)(=O)c3ccc(F)cc3)[C@@H]2c2ccc(OC)cc2)cc1	/	.	.	.	.	/	/
COc1ccc2nc3cc(Cl)ccc3c(Nc3cc(CN4CCCC4)c(O)c(CN4CCCC4)c3)c2n1	/	37	.	.	.	.	31
Cn1c(/C=C/c2ccc(Cl)cc2)nc2ccccc2c1=O	.	57	.	.	.	.	.
COC(=O)C1=C(C)N(Cc2ccc(C(F)(F)F)cc2)C(=NCc2ccccc2)NC1c1ccccc1 (stereo not drawn)	/	33	.	.	.	.	48
COC(=O)CSc1nnc(-c2ccc(NS(=O)(=O)c3ccc(C(C)(C)C)cc3)cc2)o1	/	.	.	.	.	/	/
